Reference: ChEMBL document CHEMBL1141130, “A novel selective GABA(A) alpha1 receptor agonist displaying sedative and anxiolytic-like properties in rodents” (J Med Chem, 2005)

Tests used:
Rattus norvegicus [1] = assay: Duration of loss of the righting reflex induced by ethanol at a dose of 3 mg/Kg when given per oral; n=14; format: functional, Mus musculus
Rattus norvegicus [2] = assay: Duration of loss of the righting reflex induced by ethanol at a dose of 0.3 mg/Kg when given per oral; n=8; format: functional, Mus musculus
Rattus norvegicus [3] = assay: Duration of loss of the righting reflex induced by ethanol at a dose of 1 mg/Kg when given per oral; n=12; format: functional, Mus musculus
[4] = Binding affinity for rat alpha2 beta2/3 gamma2 GABA-A/BzR receptor
Method in brief: (§1)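 Recombinant rat αxβ2/3γ2 GABAA/benzodiazepine receptors expressed in HEK293 cells. Affinity measured by radioligand binding and reported as Ki. Values are means ± SEM from three independent experiments, each run in triplicate.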

Mus musculus [5] = assay: Percent of mice not entering into the dark compartment in 120 s in 24 hr retention test at 0 hr treatment at a dose of 30 mg/Kg when given peroral […] avoidance test; n=10
[6] = Binding affinity for rat alpha-5 beta2/3 gamma2 GABA-A/BzR receptor; method in brief: as §1
Mus musculus [7] = assay: Percent of mice not entering into the dark compartment in 120 s in 24 hr retention test at 0 hr treatment at a dose of 10 mg/Kg when given peroral […] avoidance test; n=10
Rattus norvegicus [8] = assay: Duration of loss of the righting reflex induced by ethanol at a dose of 30 mg/Kg when given per oral; n=8; format: functional, Mus musculus
[9] = Binding affinity for rat alpha-1 beta2/3 gamma2 GABA A / BzR receptor; method in brief: as §1
[10] = Binding affinity for rat alpha-3 beta2/3 gamma2 GABA-A/BzR receptor; method in brief: as §1

Row | SMILES | Time (Rattus norvegicus [1]) [min] | Time (Rattus norvegicus [2]) [min] | Time (Rattus norvegicus [3]) [min] | Ki [4] [nM] | % (Mus musculus [5]) [%] | Ki [6] [µM] | % (Mus musculus [7]) [%] | Time (Rattus norvegicus [8]) [min] | Ki [9] [nM] | Ki [10] [µM]
1 | CN1C(=O)CN=C(c2ccccc2)c2cc(Cl)ccc21 [DIAZEPAM] | 149.5 | 127.4 | 129.3 | 20 |  |  |  |  |  | 
2 | Cc1ccc(-c2nc3ccc(C)cn3c2CC(=O)N(C)C)cc1 [ZOLPIDEM] |  |  |  |  | 70 | > 10 | 50 |  |  | 
3 | Cc1ccc(-c2nn3ccc(C)nc3c2CC(=O)N(C)C)cc1 |  |  |  | > 10000 | 50 | > 10 | 40 | 104.9 | 31 | > 10
